Reference: article PMC6172068 (Cancer Science, 2018)

Tested on: relapsed/refractory (R/R) acute myeloid leukemia (AML)
Assay: Antileukemic activity
Type: in vivo, Japanese patients
Procedure, shortened: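 Adults (≥18 years) with relapsed/refractory AML took an oral test compound once daily in escalating cohorts (20–300 mg/d). Cycle 0 was a single dose with 2-day observation, followed by 28-day cycles. Marrow aspirates or biopsies were taken at screening, Cycle 1 Day 28, Day 1 of later cycles and end of treatment. CR, CRp and CRi followed International Working Group criteria. The full analysis set was used.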

[1] = FLT3 mutation-negative patients, Total (n = 11)
[2] = FLT3 mutation-positive patients, 20 mg (n = 1)
[3] = FLT3 mutation-positive patients, 40 mg (n = 1)
[4] = FLT3 mutation-positive patients, 80 mg (n = 1)
[5] = FLT3 mutation-positive patients, 200 mg (n = 2)
[6] = patients with mutated FLT3 (n = 5), 1 patient
[7] = patients with wild-type FLT3 (n = 11), 1 patient

## CCc1nc(C(N)=O)c(Nc2ccc(N3CCC(N4CCN(C)CC4)CC3)c(OC)c2)nc1NC1CCOCC1 [gilteritinib]
All patients, 20 mg (n = 1)
  CR: 0 n (%, [95% CI])
  CRc (CR plus CRp plus CRi): 1 (100 [2.5, 100]) n (%, [95% CI])
  CRi: 1 (100 [2.5, 100]) n (%, [95% CI])
  CRp: 0 n (%, [95% CI])
  ORR (CRc plus PR): 1 (100 [2.5, 100]) n (%, [95% CI])
  PR: 0 n (%, [95% CI])
All patients, 40 mg (n = 3)
  CR: 0 n (%, [95% CI])
  CRc (CR plus CRp plus CRi): 0 n (%, [95% CI])
  CRi: 0 n (%, [95% CI])
  CRp: 0 n (%, [95% CI])
All patients, 80 mg (n = 4)
  CR: 1 (25 [0.6, 80.6]) n (%, [95% CI])
  CRc (CR plus CRp plus CRi): 1 (25 [0.6, 80.6]) n (%, [95% CI])
  CRi: 0 n (%, [95% CI])
  CRp: 0 n (%, [95% CI])
  ORR (CRc plus PR): 2 (50 [6.8, 93.2]) n (%, [95% CI])
  PR: 1 (25 [0.6, 80.6]) n (%, [95% CI])
All patients, 120 mg (n = 2)
  CR: 0 n (%, [95% CI])
  CRc (CR plus CRp plus CRi): 1 (50 [1.3, 98.7]) n (%, [95% CI])
  CRi: 1 (50 [1.3, 98.7]) n (%, [95% CI])
  CRp: 0 n (%, [95% CI])
  ORR (CRc plus PR): 1 (50 [1.3, 98.7]) n (%, [95% CI])
  PR: 0 n (%, [95% CI])
All patients, 200 mg (n = 7)
  CR: 0 n (%, [95% CI])
  CRc (CR plus CRp plus CRi): 4 (57.1 [18.4, 90.1]) n (%, [95% CI])
  CRi: 1 (14.3 [0.4, 57.9]) n (%, [95% CI])
  CRp: 3 (42.9 [9.9, 81.6]) n (%, [95% CI])
  ORR (CRc plus PR): 4 (57.1 [18.4, 90.1]) n (%, [95% CI])
  PR: 0 n (%, [95% CI])
All patients, 300 mg (n = 2)
  CR: 0 n (%, [95% CI])
  CRc (CR plus CRp plus CRi): 0 n (%, [95% CI])
  CRi: 0 n (%, [95% CI])
  CRp: 0 n (%, [95% CI])
  ORR (CRc plus PR): 0 n (%, [95% CI])
  PR: 0 n (%, [95% CI])
FAS, all doses, 7 of 19 patients, 95% CI: 16.3, 61.6
  CRc: 36.8%
FAS, all doses, n = 9/19, 95% CI: 24.4, 71.1
  ORR: 47.4%
FAS, 95% CI: 28.0, 116.0
  Median duration of CRc: 86.5 days
FAS, 95% CI: 28.0, 139.0
  Median duration of remission: 113.5 days
[1]
  CR: 1 (9.1 [0.2, 41.3]) n (%, [95% CI])
  CRc (CR plus CRp plus CRi): 3 (27.3 [6.0, 61.0]) n (%, [95% CI])
  CRi: 0 n (%, [95% CI])
  CRp: 2 (18.2 [2.3, 51.8]) n (%, [95% CI])
  ORR (CRc plus PR): 4 (36.4 [10.9, 69.2]) n (%, [95% CI])
  PR: 1 (9.1 [0.2, 41.3]) n (%, [95% CI])
FLT3 mutation-positive patients (n = 5), 95% CI: 14.7, 94.7
  CRc: 60%
FLT3 mutation-positive patients (n = 5), 95% CI: 28.4, 99.5
  ORR: 80%
[2]
  CR: 0 n (%, [95% CI])
  CRc (CR plus CRp plus CRi): 1 (100 [2.5, 100]) n (%, [95% CI])
  CRi: 1 (100 [2.5, 100]) n (%, [95% CI])
  CRp: 0 n (%, [95% CI])
  ORR (CRc plus PR): 1 (100 [2.5, 100]) n (%, [95% CI])
  PR: 0 n (%, [95% CI])
[3]
  CR: 0 n (%, [95% CI])
  CRc (CR plus CRp plus CRi): 0 n (%, [95% CI])
  CRi: 0 n (%, [95% CI])
  CRp: 0 n (%, [95% CI])
  ORR (CRc plus PR): 0 n (%, [95% CI])
  PR: 0 n (%, [95% CI])
[4]
  CR: 0 n (%, [95% CI])
  CRc (CR plus CRp plus CRi): 0 n (%, [95% CI])
  CRi: 0 n (%, [95% CI])
  CRp: 0 n (%, [95% CI])
  ORR (CRc plus PR): 1 (100 [2.5, 100]) n (%, [95% CI])
  PR: 1 (100 [2.5, 100]) n (%, [95% CI])
[5]
  CR: 0 n (%, [95% CI])
  CRc (CR plus CRp plus CRi): 2 (100 [15.8, 100]) n (%, [95% CI])
  CRi: 1 (50 [1.3, 98.7]) n (%, [95% CI])
  CRp: 1 (50 [1.3, 98.7]) n (%, [95% CI])
  ORR (CRc plus PR): 2 (100 [15.8, 100]) n (%, [95% CI])
  PR: 0 n (%, [95% CI])
FLT3 mutation-positive patients, 95% CI: 30.0, 116.0
  Median duration of CRc: 63.0 days
FLT3 mutation-positive patients, 95% CI: 30.0, not evaluable
  Median duration of remission: 89.5 days
[6]
  CR with incomplete platelet recovery: 20%
  partial remission (PR): 20%
Patients with mutated FLT3 (n = 5), 2 patients
  CR with incomplete hematologic recovery: 40%
[7]
  CR: 9.1%
  PR: 9.1%
Patients with wild-type FLT3 (n = 11), 2 patients
  CR with incomplete platelet recovery: 18.2%
Patients without FLT3 mutations (n = 11), 95% CI: 6.0, 61.0
  CRc: 27.3%
Patients without FLT3 mutations (n = 11), 95% CI: 10.9, 69.2
  ORR: 36.4%
Patients without FLT3 mutations, 95% CI: 28.0, 111.0
  Median duration of CRc: 69.5 days
Patients without FLT3 mutations, 95% CI: 28.0, 127.0
  Median duration of remission: 111.0 days
